Measurements: ChEMBL document CHEMBL2390926, “Identification of novel FLT3 kinase inhibitors” (Eur J Med Chem, 2013)
Calls of active or inactive are those of the source. No cut-off for these calls is given here.

Columns and labels:
Type in all cases: cell-based
Conditions in all cases: BaF3
[1] = biological target: T1, Ephrin type-A receptor 8 (Homo sapiens) (UniProt P29322); experiment: Inhibition of EPHA8 (unknown origin) transfected in mouse Ba/F3 cells at 5 uM after 24 hrs
T1 sequence (whole entry): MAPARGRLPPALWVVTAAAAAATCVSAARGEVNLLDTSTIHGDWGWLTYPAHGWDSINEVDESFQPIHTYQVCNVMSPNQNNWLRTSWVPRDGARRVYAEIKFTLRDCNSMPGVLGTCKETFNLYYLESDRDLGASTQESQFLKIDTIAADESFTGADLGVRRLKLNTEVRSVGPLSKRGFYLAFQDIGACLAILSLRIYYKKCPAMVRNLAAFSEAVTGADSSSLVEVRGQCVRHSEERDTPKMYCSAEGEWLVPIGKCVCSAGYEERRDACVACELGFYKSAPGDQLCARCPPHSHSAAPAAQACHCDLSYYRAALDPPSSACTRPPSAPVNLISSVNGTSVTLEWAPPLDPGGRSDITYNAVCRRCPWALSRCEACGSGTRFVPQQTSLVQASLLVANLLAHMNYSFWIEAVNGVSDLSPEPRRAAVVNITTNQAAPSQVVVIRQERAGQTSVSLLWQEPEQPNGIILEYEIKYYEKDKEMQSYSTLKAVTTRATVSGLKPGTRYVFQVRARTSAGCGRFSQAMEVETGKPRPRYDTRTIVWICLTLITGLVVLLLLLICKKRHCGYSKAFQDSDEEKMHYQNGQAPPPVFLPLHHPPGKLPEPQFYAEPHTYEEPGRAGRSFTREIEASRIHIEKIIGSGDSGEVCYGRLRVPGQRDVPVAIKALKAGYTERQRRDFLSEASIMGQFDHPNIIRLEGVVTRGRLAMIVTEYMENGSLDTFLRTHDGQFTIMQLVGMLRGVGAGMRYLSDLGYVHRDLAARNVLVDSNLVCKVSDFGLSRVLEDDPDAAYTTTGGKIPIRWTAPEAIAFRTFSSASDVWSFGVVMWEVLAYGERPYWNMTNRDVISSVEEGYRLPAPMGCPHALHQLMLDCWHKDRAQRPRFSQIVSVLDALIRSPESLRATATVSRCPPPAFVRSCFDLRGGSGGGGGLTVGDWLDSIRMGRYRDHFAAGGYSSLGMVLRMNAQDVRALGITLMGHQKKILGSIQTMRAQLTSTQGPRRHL
How it was run: (§1)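 Kinase specificity panel: each Ba/F3 line transformed with one of 24 tyrosine kinases depends on that kinase to grow. Cells were given compound at 1 or 5 µM for 24 h, with DMSO as comparator. Percentage growth was read by ATP-lite luminescence and reported as mean ± SEM.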

[2] = biological target: T2, Tyrosine-protein kinase Mer (Homo sapiens) (UniProt Q12866); experiment: Inhibition of MERTK (unknown origin) transfected in mouse Ba/F3 cells at 5 uM after 24 hrs
T2 sequence (whole entry): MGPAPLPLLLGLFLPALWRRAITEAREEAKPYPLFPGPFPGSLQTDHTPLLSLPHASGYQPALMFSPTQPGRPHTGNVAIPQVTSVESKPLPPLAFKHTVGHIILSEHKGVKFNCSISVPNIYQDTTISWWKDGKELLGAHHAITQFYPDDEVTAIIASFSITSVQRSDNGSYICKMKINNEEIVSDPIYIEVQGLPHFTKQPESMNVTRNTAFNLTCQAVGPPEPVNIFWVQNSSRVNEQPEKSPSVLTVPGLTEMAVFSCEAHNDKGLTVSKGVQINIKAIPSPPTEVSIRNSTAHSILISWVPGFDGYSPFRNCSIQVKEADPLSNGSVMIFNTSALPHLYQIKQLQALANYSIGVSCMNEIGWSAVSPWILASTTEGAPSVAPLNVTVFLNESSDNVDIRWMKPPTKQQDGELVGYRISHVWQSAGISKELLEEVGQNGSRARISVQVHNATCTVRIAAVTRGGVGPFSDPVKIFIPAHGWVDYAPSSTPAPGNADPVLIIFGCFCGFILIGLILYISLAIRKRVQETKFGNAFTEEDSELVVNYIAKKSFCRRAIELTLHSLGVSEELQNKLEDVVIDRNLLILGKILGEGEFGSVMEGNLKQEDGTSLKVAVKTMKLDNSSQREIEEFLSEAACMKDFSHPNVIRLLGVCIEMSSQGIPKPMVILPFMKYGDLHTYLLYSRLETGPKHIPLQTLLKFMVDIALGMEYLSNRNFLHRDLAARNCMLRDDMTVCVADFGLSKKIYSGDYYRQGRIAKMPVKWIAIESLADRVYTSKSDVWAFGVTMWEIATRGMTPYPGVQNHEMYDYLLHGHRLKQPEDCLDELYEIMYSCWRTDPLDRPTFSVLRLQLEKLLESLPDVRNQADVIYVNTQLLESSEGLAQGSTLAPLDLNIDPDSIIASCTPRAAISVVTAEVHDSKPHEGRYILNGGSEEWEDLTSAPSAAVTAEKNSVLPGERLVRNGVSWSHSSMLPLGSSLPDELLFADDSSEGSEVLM

[3] = biological target: Epidermal growth factor receptor (Homo sapiens) (UniProt P00533); experiment: Inhibition of EGFR (unknown origin) transfected in mouse Ba/F3 cells at 5 uM after 24 hrs; how it was run: as §1
Sequence of Epidermal growth factor receptor (Homo sapiens) (P00533 whole entry): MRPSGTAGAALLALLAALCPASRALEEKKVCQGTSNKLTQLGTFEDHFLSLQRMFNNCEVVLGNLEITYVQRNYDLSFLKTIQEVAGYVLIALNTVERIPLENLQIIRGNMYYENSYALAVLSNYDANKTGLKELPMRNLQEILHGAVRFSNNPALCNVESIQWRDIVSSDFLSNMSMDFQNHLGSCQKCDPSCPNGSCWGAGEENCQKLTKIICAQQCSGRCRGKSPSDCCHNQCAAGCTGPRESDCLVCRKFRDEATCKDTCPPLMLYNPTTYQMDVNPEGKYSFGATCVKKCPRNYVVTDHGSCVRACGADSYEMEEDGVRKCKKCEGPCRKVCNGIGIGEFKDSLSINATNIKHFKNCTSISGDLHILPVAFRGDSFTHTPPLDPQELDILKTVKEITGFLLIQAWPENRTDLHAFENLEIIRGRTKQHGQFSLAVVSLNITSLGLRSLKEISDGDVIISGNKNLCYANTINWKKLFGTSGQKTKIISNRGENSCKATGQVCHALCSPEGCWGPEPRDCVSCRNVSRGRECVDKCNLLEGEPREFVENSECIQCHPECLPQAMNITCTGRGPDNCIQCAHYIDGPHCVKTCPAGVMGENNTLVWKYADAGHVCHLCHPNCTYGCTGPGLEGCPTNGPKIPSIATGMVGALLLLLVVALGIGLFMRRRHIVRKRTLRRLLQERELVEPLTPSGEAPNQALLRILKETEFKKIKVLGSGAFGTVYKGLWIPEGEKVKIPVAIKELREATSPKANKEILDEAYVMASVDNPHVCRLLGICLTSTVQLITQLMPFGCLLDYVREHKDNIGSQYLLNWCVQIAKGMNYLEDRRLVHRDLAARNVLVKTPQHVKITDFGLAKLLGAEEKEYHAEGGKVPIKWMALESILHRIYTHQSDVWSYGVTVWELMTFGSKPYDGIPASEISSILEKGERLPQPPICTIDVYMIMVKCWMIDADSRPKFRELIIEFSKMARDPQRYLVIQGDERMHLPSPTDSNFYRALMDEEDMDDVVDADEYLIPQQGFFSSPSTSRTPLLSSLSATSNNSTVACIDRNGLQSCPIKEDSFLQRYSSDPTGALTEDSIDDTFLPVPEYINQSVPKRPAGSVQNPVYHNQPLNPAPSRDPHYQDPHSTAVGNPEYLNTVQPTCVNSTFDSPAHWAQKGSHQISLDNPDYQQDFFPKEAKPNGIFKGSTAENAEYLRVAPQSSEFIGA

For Cc1ccc(-n2cnc3cc(Nc4nnc(C)c5ccccc45)ccc32)cc1, the inhibition [1] was “inactive”, the inhibition [2] was “inactive” and the inhibition [3] was “inactive”.

For Fc1ccc(-c2n[nH]cc2-c2ccncc2)cc1Cl, the inhibition [1] was “Active”, the inhibition [2] was “inactive” and the inhibition [3] was “inactive”.
